# Laboratory results from ChEMBL document CHEMBL2385063, “Identification of 2-(2-(1-naphthoyl)-8-fluoro-3,4-dihydro-1H-pyrido[4,3-b]indol-5(2H)-yl)acetic acid (setipiprant/ACT-129968), a potent, selective, and orally bioavailable chemoattractant receptor-homologous molecule expressed on Th2 cells (CRTH2) antagonist” (J Med Chem, 2013).
# The source made the active and inactive calls. The rule behind the calls is not given here.
# Columns and labels:
# [1] = Volume of distribution at steady state in Wistar rat at 1 mg/kg, iv and 10 mg/kg, po; format: ADME, organism-based; conditions: in vivo, read-out: Vdss
# How it was run: (§1)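 Male Wistar rats, three animals per experiment, were dosed intravenously and orally with compound given as solutions.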
# [2] = Solubility of the compound in water at pH 4.3; format: physicochemical
# How it was run: (§2)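 Compound was stirred in water, 60 mM citrate buffer pH 4 or 70 mM phosphate buffer pH 7 at 300 rpm, 25 °C, for 24 h. The mixture was filtered, and the filtrate concentration was measured by HPLC-UV at 250 nm against a calibration curve.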
# CYP2D6 = CYP2D6 (Homo sapiens, UniProt P10635); experiment: Inhibition of CYP2D6 in human liver microsomes assessed as dextromethorphan O-demethylation by LC-MS/MS analysis; format: ADME, Microsome; conditions: human, liver microsomes, probe dextromethorphan (O-demethylation)
# Rattus norvegicus [3] = experiment: AUC(0 to last) in Wistar rat at 1 mg/kg, iv and 10 mg/kg, po; format: ADME, organism-based, Plasma; conditions: in vivo
# How it was run: (§3)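 Male Wistar rats, three animals per experiment, given iv (0.2, 1 or 2 mg/kg) and po (2 or 10 mg/kg) doses as solutions; AUC0-last, plasma clearance, half-life and oral bioavailability derived.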
# [4] = biological target: T1, Prostaglandin D2 receptor 2 (Homo sapiens, UniProt Q9Y5Y4); experiment: Antagonist activity at CRTH2 receptor in human eosinophils assessed as inhibition of PGD2-induced cell shape change incubated for 10 mins prior to PGD2 induction measured after 5 mins by FACS flow cytometric analysis in presence of human plasma
# T1 sequence (Q9Y5Y4 whole entry): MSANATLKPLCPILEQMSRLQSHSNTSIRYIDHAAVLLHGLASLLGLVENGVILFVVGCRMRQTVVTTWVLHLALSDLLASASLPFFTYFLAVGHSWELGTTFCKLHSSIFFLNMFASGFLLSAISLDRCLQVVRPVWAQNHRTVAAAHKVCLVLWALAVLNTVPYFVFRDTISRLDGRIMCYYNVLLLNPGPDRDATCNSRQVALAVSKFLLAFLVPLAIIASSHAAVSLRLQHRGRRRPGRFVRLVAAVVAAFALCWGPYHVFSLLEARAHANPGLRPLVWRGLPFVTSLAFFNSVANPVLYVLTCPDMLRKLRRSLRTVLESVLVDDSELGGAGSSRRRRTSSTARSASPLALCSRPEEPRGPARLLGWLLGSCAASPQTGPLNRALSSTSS
# [5] = Solubility of the compound in water at pH 3.9; format: physicochemical; how it was run: as §2
# [6] = Oral bioavailability in Wistar rat at 10 mg/kg; format: ADME, organism-based; conditions: in vivo; how it was run: as §3
# [7] = Half life in Wistar rat at 1 mg/kg, iv and 10 mg/kg, po; format: ADME, organism-based; conditions: in vivo; how it was run: as §3
# [8] = Plasma clearance in Wistar rat at 1 mg/kg, iv and 10 mg/kg, po; format: ADME, organism-based; how it was run: as §3
# [9] = Volume of distribution at steady state in Wistar rat at 2 mg/kg, iv and 10 mg/kg, po; format: ADME, organism-based; conditions: in vivo, read-out: Vdss; how it was run: as §1
# [10] = Plasma clearance in Wistar rat at 2 mg/kg, iv and 10 mg/kg, po; format: ADME, organism-based; how it was run: as §3
# [11] = Half life in Wistar rat at 2 mg/kg, iv and 10 mg/kg, po; format: ADME, organism-based; conditions: in vivo; how it was run: as §3
# Rattus norvegicus [12] = experiment: AUC(0 to last) in Wistar rat at 2 mg/kg, iv and 10 mg/kg, po; format: ADME, organism-based, Plasma; conditions: in vivo; how it was run: as §3
# [13] = biological target: T2, Prostaglandin D2 receptor 2 (Mus musculus) (UniProt Q9Z2J6); experiment: Partial agonist activity at mouse CRTH2 receptor assessed as calcium flux by cell-based FLIPR assay; format: functional
# T2 sequence (whole entry): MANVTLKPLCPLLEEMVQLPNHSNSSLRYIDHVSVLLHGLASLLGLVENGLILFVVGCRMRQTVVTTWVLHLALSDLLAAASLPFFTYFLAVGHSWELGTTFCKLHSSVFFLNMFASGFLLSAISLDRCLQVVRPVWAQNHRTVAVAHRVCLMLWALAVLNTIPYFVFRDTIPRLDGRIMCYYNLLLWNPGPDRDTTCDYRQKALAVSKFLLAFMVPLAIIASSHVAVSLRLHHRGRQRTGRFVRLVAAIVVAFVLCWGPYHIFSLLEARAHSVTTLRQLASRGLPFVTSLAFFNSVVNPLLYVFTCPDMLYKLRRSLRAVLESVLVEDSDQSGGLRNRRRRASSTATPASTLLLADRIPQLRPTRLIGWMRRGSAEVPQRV
# [14] = Oral bioavailability in beagle dog at 10 mg/kg; format: ADME, organism-based, Canis lupus familiaris; conditions: in vivo
# How it was run: (§4)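 Male Beagle dogs, three per experiment, dosed orally at 10 mg/kg (with a 1 mg/kg iv arm) as solutions containing 10% propylene glycol; AUC0-last and oral bioavailability derived.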
# [15] = biological target: T3, Chemoattractant receptor-homologous molecule expressed on Th2 cells (Cavia porcellus) (UniProt Q56D28); experiment: Partial agonist activity at guinea pig CRTH2 receptor assessed as calcium flux by cell-based FLIPR assay; format: functional
# T3 sequence (whole entry): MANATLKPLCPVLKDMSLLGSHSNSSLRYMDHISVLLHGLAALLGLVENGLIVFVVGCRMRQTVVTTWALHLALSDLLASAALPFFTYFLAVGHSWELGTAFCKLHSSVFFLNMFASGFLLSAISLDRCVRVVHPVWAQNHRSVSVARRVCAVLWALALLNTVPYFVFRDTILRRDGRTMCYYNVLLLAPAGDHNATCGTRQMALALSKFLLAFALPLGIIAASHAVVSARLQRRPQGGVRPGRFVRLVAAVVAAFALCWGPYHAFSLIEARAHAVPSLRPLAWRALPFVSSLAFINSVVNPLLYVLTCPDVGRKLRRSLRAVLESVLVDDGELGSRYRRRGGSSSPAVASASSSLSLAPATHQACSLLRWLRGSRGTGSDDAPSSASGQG
# Canis familiaris = experiment: AUC (0 to last) in beagle dog at 10 mg/kg, po; format: ADME, organism-based, Canis lupus familiaris, Plasma; set-up: time 0 - last, dose 10 mg/kg, route oral; conditions: in vivo; how it was run: as §4
# [16] = Clearance in beagle dog at 1 mg/kg, iv; format: ADME, organism-based, Canis lupus familiaris; set-up: dose 1 mg/kg, route intravenous; conditions: in vivo
# How it was run: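 Male Beagle dogs, three per experiment, given 1 mg/kg iv as a solution in 10% propylene glycol; plasma clearance determined.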
# [17] = Solubility of the compound in water at pH 3.8; format: physicochemical; how it was run: as §2
# [18] = Solubility of the compound in water; format: physicochemical; how it was run: as §2
# [19] = Solubility of the compound in water at pH 5.7; format: physicochemical
# How it was run: (§5)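 Compound stirred in 200 μL water at 300 rpm, 25 °C, for 24 h. The biphasic mixture was vacuum-filtered. Filtrate concentration was measured by reversed-phase HPLC with UV detection at 250 nm and quantified from peak area against a calibration curve.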
# [20] = Volume of distribution at steady state in Wistar rat at 0.2 mg/kg, iv and 2 mg/kg, po; format: ADME, organism-based; conditions: in vivo, read-out: Vdss; how it was run: as §1
# [21] = Half life in Wistar rat at 0.2 mg/kg, iv and 2 mg/kg, po; format: ADME, organism-based; conditions: in vivo; how it was run: as §3
# Rattus norvegicus [22] = experiment: AUC(0 to last) in Wistar rat at 0.2 mg/kg, iv and 2 mg/kg, po; format: ADME, organism-based, Plasma; conditions: in vivo; how it was run: as §3
# [23] = Plasma clearance in Wistar rat at 0.2 mg/kg, iv and 2 mg/kg, po; format: ADME, organism-based; how it was run: as §3
# [24] = Solubility of the compound in water at pH 4.9; format: physicochemical; how it was run: as §5
# Chain of CYP2D6 (P10635 whole entry): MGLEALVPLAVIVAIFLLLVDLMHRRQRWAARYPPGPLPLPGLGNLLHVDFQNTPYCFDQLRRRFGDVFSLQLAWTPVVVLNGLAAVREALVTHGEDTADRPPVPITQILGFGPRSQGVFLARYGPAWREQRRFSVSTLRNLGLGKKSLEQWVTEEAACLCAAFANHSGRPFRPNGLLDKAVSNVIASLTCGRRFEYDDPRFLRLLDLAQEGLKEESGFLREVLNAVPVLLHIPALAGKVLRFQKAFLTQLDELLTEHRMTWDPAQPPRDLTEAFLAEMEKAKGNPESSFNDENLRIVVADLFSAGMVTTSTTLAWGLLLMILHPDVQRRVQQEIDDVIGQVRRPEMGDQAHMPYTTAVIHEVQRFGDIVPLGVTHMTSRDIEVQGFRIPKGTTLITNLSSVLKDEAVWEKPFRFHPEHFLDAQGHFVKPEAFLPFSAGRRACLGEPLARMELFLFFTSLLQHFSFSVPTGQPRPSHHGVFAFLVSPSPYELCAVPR
smiles,measurement,setting,value
O=C(O)Cn1c2c(c3ccccc31)CN(C(=O)c1ccccc1)CC2,Vd,[1],0.4 L/kg
same,solubility,[2],64 µg/mL
same,IC50,CYP2D6,> 50000 nM
same,AUClast,Rattus norvegicus [3],6300 ng·h/mL
same,IC50,[4],110 nM
O=C(O)Cn1c2c(c3cc(F)ccc31)CN(C(=O)c1cccs1)CC2,Vd,[1],0.4 L/kg
same,solubility,[5],50 µg/mL
same,bioavailability,[6],5%
same,half-life,[7],0.6 h
same,AUClast,Rattus norvegicus [3],244 ng·h/mL
same,clearance,[8],36 mL/min/kg
CCc1ccc(-c2ccc(C(=O)N3CCc4c(c5ccccc5n4CC(=O)O)C3)cc2)cc1,Vd,[9],0.4 L/kg
same,clearance,[10],35 mL/min/kg
same,half-life,[11],0.5 h
same,solubility,[2],2 µg/mL
same,AUClast,Rattus norvegicus [12],171 ng·h/mL
same,bioavailability,[6],4%
O=C(O)Cn1c2c(c3cc(F)ccc31)CN(C(=O)c1cccc3ccccc13)CC2 [SETIPIPRANT],Vd,[9],0.4 L/kg
same,Activity,[13],Active
same,clearance,[10],1.3 mL/min/kg
same,half-life,[11],6 h
same,solubility,[2],50 µg/mL
same,AUClast,Rattus norvegicus [12],58500 ng·h/mL
same,bioavailability,[14],55%
same,bioavailability,[6],44%
same,Activity,[15],Active
same,AUClast,Canis familiaris,91100 ng·h/mL
same,clearance,[16],1.3 mL/min/kg
O=C(O)Cn1c2c(c3ccccc31)CN(C(=O)c1cccc(Cl)c1)CC2,solubility,[17],110 µg/mL
O=C(O)Cn1c2c(c3ccccc31)CN(C(=O)c1cccc3ccccc13)CC2,Vd,[1],0.4 L/kg
same,Activity,[13],Active
same,solubility,[18],335 µg/mL
same,bioavailability,[6],36%
same,Activity,[15],Active
same,half-life,[7],5.8 h
same,AUClast,Rattus norvegicus [3],57300 ng·h/mL
same,IC50,[4],1120 nM
same,clearance,[8],1.1 mL/min/kg
O=C(O)Cn1c2c(c3cc(F)ccc31)CN(C(=O)Cc1cccc3ccccc13)CC2,solubility,[19],28 µg/mL
O=C(O)Cn1c2c(c3cc(F)ccc31)CN(C(=O)CCc1cccc3ccccc13)CC2,IC50,[4],210 nM
O=C(O)Cn1c2c(c3cc(Cl)ccc31)CN(C(=O)c1cccc3ccccc13)CC2,IC50,[4],100 nM
O=C(O)Cn1c2c(c3cc(C(F)(F)F)ccc31)CN(C(=O)c1ccccc1)CC2,IC50,[4],130 nM
O=C(O)Cn1c2c(c3cc(F)ccc31)CN(C(=O)Cc1c[nH]c3ccccc13)CC2,Vd,[20],0.4 L/kg
same,half-life,[21],1.2 h
same,AUClast,Rattus norvegicus [22],62 ng·h/mL
same,solubility,[17],45 µg/mL
same,clearance,[23],11 mL/min/kg
O=C(O)Cn1c2c(c3cc(F)ccc31)CN(C(=O)c1cccc(Cl)c1)CC2,Vd,[1],0.4 L/kg
same,Activity,[13],Active
same,bioavailability,[14],64%
same,bioavailability,[6],23%
same,solubility,[24],25 µg/mL
same,Activity,[15],Active
same,half-life,[7],2.3 h
same,AUClast,Rattus norvegicus [3],6450 ng·h/mL
same,AUClast,Canis familiaris,9620 ng·h/mL
same,clearance,[16],11 mL/min/kg
same,clearance,[8],5.9 mL/min/kg
O=C(O)Cn1c2c(c3cc(C(F)(F)F)ccc31)CN(C(=O)c1cccc3ccccc13)CC2,IC50,[4],180 nM
